Measured values gathered from unrelated publications.
Each line is one published result; the experiments were not run side by side.
DRD4: D(4) dopamine receptor (DRD4, Homo sapiens, UniProt P21917)
ABHD6: Monoacylglycerol lipase ABHD6 (ABHD6, Homo sapiens, UniProt Q9BV23)
Signal transducer and activator of transcription 6 SH2: Signal transducer and activator of transcription 6, SH2 (Homo sapiens, UniProt P42226)
Oprm1: Mu-type opioid receptor (Oprm1, Rattus norvegicus, UniProt P33535)

SMILES | target | read-out | action | method | setting | IC50
COc1ccccc1OCCNCC(O)COc1cccc2[nH]c3ccccc3c12 (centres unmarked) | DRD4 | ligand displacement |  | radioligand |  | 20 nM
CC(=O)c1c(O)c(C)c(O)c(Cc2c(O)c3c(c(C(=O)/C=C/c4ccccc4)c2O)OC(C)(C)C=C3)c1O | Protein-glutamine gamma-glutamyltransferase (TGM2, Homo sapiens, UniProt P21980) | enzyme activity | inhibitor |  |  | > 50000 nM
CN(C(=O)Oc1nsnc1N1CCCCC1)c1cccc(-c2ccccc2)c1 | ABHD6 | enzyme activity | inhibitor | fluorescence | lysate | 910 nM
COc1cc2c(cc1OC)C(=O)C(CC1CCN(Cc3ccccc3)CC1)C2 (centres unmarked) | DRD4 | ligand displacement |  | radioligand |  | 824 nM
O=P(O)(O)Oc1ccccc1OP(=O)(O)O | Signal transducer and activator of transcription 6 SH2 | ligand displacement |  | FP |  | 36000 nM
COc1cccc(N(C)C(=O)Oc2nsnc2N2CCCCC2)c1 | ABHD6 | enzyme activity | inhibitor | fluorescence | lysate | 195 nM
C[C@@H](NC(=O)[C@@H](N)Cc1ccc(O)cc1)C(=O)NCC(=O)N[C@H](CC(=O)NNC(=O)C[C@H](Cc1ccccc1)NC(=O)CNC(=O)[C@@H](C)NC(=O)[C@@H](N)Cc1ccc(O)cc1)Cc1ccccc1 | Oprm1 | ligand displacement |  | radioligand |  | 2.29 nM
CN(C(=O)Oc1nsnc1N1CCCCC1)c1ccc(Cl)cc1 | ABHD6 | enzyme activity | inhibitor | fluorescence | lysate | 407 nM
C[C@H](N)Cn1ncc2ccc3c(c21)CCCO3 | 5-hydroxytryptamine receptor 5A (HTR5A, Homo sapiens, UniProt P47898) | ligand displacement |  | radioligand |  | 10800 nM
C=CCOC(Cn1ccnc1)c1ccc(Cl)cc1Cl (centres unmarked) | Pleiotropic ABC efflux transporter of multiple drugs (PDR5, Saccharomyces cerevisiae S288c, UniProt P33302) | transporter uptake | inhibitor |  |  | 60000 to 70000 nM
C[C@@H](NC(=O)[C@@H](N)Cc1ccc(O)cc1)C(=O)NCCC(=O)N[C@@H](Cc1ccccc1)C(=O)NNC(=O)[C@H](Cc1ccccc1)NC(=O)CCNC(=O)[C@@H](C)NC(=O)[C@@H](N)Cc1ccc(O)cc1 | Oprm1 | ligand displacement |  | radioligand |  | 380 nM
O=C(COc1ccc2cc(C(=O)Nc3ccccc3)ccc2c1)NCc1ccc(OP(=O)(O)O)c(OP(=O)(O)O)c1 | Signal transducer and activator of transcription 6 SH2 | ligand displacement |  | FP |  | 7170 nM
CN(C(=O)Oc1nsnc1N1CCCCC1)c1ccc(F)cc1 | ABHD6 | enzyme activity | inhibitor | fluorescence | lysate | 78 nM
CCN(CC)Cc1cc(Nc2ccnc3cc(Cl)ccc23)ccc1O | Genome polyprotein, protease (Dengue virus type 2, UniProt P14340) | enzyme activity | inhibitor |  |  | ≥ 250000 nM
